Measurements: ChEMBL document CHEMBL1123393, “5-HT1 and 5-HT2 binding characteristics of 1-(2,5-dimethoxy-4-bromophenyl)-2-aminopropane analogues” (J Med Chem, 1986)

How the values were obtained:
[1] = target: Serotonin 1 (5-HT1) receptor (Rattus norvegicus, UniProt P28564+P30940+P19327+P28565); test: Binding affinity for 5-hydroxytryptamine 1 receptor of rat prefrontal cortex; assay type: tissue-based
Summary of the method: (§1)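 Rat prefrontal cortex (female Sprague-Dawley, ca. 200 g) homogenate, 4 mg wet weight tissue per tube, in 50 mM Tris, 5 mM MgCl2, 0.5 mM EDTA (pH 7.4 at 37 °C). Radioligand 2 nM [3H]-5-HT for 5-HT1 or 0.4 nM [3H]ketanserin for 5-HT2. Nonspecific binding with 1 μM 5-HT or 1 μM cinanserin. Filtration, scintillation counting. IC50 from a 23-point curve in triplicate by nonlinear fit; Ki by Cheng-Prusoff.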

[2] = target: Serotonin 2 (5-HT2) receptor (Rattus norvegicus, UniProt P30994+P08909+P14842); test: Displacement of [3H]ketanserin from rat prefrontal cortex 5-hydroxytryptamine 2 receptor; assay type: tissue-based; summary of the method: as §1
Rattus norvegicus [3] = test: DOM appropriate responding in percent when compound administered at 4 mg/kg; assay type: functional
Summary of the method: (§2)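 Rats trained to discriminate DOM (1.0 mg/kg ip, 15-min presession interval) from saline on two levers. Test doses given ip. Percent of responses on the DOM-appropriate lever recorded during a 2.5-min extinction session.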

Rattus norvegicus [4] = test: DOM appropriate responding in percent when compound administered at 5 mg/kg; assay type: functional; summary of the method: as §2
Rattus norvegicus [5] = test: DOM appropriate responding in percent when compound administered at 6 mg/kg; assay type: functional; summary of the method: as §2
Rattus norvegicus [6] = test: DOM appropriate responding in percent when compound administered at 7 mg/kg; assay type: functional; summary of the method: as §2
Rattus norvegicus [7] = test: DOM appropriate responding in percent when compound administered at 8 mg/kg; assay type: functional; summary of the method: as §2
Rattus norvegicus [8] = test: Number of animals responding to the drug (mg/kg) out of 4 animals tested; assay type: functional
Rattus norvegicus [9] = test: Number of animals responding to the drug 5 (mg/kg) out of 6 animals tested; assay type: functional
Rattus norvegicus [10] = test: Number of animals responding to the drug 6 (mg/kg) out of 5 animals tested; assay type: functional
Rattus norvegicus [11] = test: Number of animals responding to the drug 7 (mg/kg) out of 5 animals tested; assay type: functional
Rattus norvegicus [12] = test: Number of animals responding to the drug 8 (mg/kg) out of 3 animals tested; assay type: functional
Rattus norvegicus [13] = test: DOM appropriate responses per min when compound administered at 4 mg/kg; assay type: functional
Summary of the method: (§3)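 DOM (1.0 mg/kg ip) versus saline two-lever discrimination in food-restricted male Sprague-Dawley rats. Test doses given ip with a 15-min presession interval. Response rate (responses/min) measured during a 2.5-min extinction test session.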

Rattus norvegicus [14] = test: DOM appropriate responses per min when compound administered at 5 mg/kg; assay type: functional; summary of the method: as §3
Rattus norvegicus [15] = test: DOM appropriate responses per min when compound administered at 6 mg/kg; assay type: functional; summary of the method: as §3
Rattus norvegicus [16] = test: DOM appropriate responses per min when compound administered at 7 mg/kg; assay type: functional; summary of the method: as §3
Rattus norvegicus [17] = test: DOM appropriate responses per min when compound administered at 8 mg/kg; assay type: functional; summary of the method: as §3
Rattus norvegicus [18] = test: Concentration required to produce DOM like response when administered in rats; assay type: functional
Summary of the method: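 Six male Sprague-Dawley rats, food-restricted to about 80% of free-feeding weight, trained on two-lever drug discrimination: DOM HCl 1.0 mg/kg ip versus saline, 15 min pre-session. Test drug given ip before a 2.5-min extinction test.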

Rattus norvegicus [19] = test: DOM appropriate responding in percent when compound administered at 11 mg/kg; assay type: functional; summary of the method: as §2
Rattus norvegicus [20] = test: DOM appropriate responding in percent when compound administered at 12 mg/kg; assay type: functional; summary of the method: as §2
Rattus norvegicus [21] = test: DOM appropriate responding in percent when compound administered at 2 mg/kg; assay type: functional; summary of the method: as §2
Rattus norvegicus [22] = test: Number of animals responding to the drug 10 (mg/kg) out of 3 animals tested; assay type: functional
Rattus norvegicus [23] = test: Number of animals responding to the drug 11 (mg/kg) out of 3 animals tested; assay type: functional
Rattus norvegicus [24] = test: Number of animals responding to the drug 12 (mg/kg) out of 3 animals tested; assay type: functional
Rattus norvegicus [25] = test: Number of animals responding to the drug 13 (mg/kg) out of 3 animals tested; assay type: functional
Rattus norvegicus [26] = test: Number of animals responding to the drug 13 (mg/kg) out of 3 animals tested (second group of 3 animals); 1/3; assay type: functional
Rattus norvegicus [27] = test: Number of animals responding to the drug 2 (mg/kg) out of 4 animals tested; assay type: functional
Rattus norvegicus [28] = test: Number of animals responding to the drug 5 (mg/kg) out of 4 animals tested; assay type: functional
Rattus norvegicus [29] = test: DOM appropriate responses per min when compound administered at 10 mg/kg; assay type: functional; summary of the method: as §3
Rattus norvegicus [30] = test: DOM appropriate responses per min when compound administered at 11 mg/kg; assay type: functional; summary of the method: as §3
Rattus norvegicus [31] = test: DOM appropriate responses per min when compound administered at 12 mg/kg; assay type: functional; summary of the method: as §3
Rattus norvegicus [32] = test: DOM appropriate responses per min when compound administered at 2 mg/kg; assay type: functional; summary of the method: as §3
Rattus norvegicus [33] = test: DOM appropriate responding in percent when compound administered at 10 mg/kg; assay type: functional; summary of the method: as §2
Rattus norvegicus [34] = test: Number of animals responding to the drug 0.5 (mg/kg) out of 3 animals tested; assay type: functional
Rattus norvegicus [35] = test: DOM appropriate responses per min when compound administered at 0.2 mg/kg; assay type: functional; summary of the method: as §3
Rattus norvegicus [36] = test: DOM appropriate responses per min when compound administered at 0.5 mg/kg; assay type: functional; summary of the method: as §3
Rattus norvegicus [37] = test: Number of animals responding to the drug 0.1 (mg/kg) out of 4 animals tested; assay type: functional
Rattus norvegicus [38] = test: Number of animals responding to the drug 0.2 (mg/kg) out of 3 animals tested; assay type: functional
Rattus norvegicus [39] = test: DOM appropriate responding in percent when compound administered at 0.1 mg/kg; assay type: functional; summary of the method: as §2
Rattus norvegicus [40] = test: DOM appropriate responding in percent when compound administered at 0.2 mg/kg; assay type: functional; summary of the method: as §2
Rattus norvegicus [41] = test: DOM appropriate responding in percent when compound administered at 0.5 mg/kg; assay type: functional; summary of the method: as §2
Rattus norvegicus [42] = test: DOM appropriate responses per min when compound administered at 0.1 mg/kg; assay type: functional; summary of the method: as §3
Rattus norvegicus [43] = test: DOM appropriate responding in percent when compound administered at 1.2 mg/kg; assay type: functional; summary of the method: as §2
Rattus norvegicus [44] = test: DOM appropriate responding in percent when compound administered at 1.8 mg/kg; assay type: functional; summary of the method: as §2
Rattus norvegicus [45] = test: Number of animals responding to the drug 1.2 (mg/kg) out of 3 animals tested; assay type: functional
Rattus norvegicus [46] = test: Number of animals responding to the drug 1.8 (mg/kg) out of 3 animals tested; assay type: functional
Rattus norvegicus [47] = test: DOM appropriate responses per min when compound administered at 1.2 mg/kg; assay type: functional; summary of the method: as §3
Rattus norvegicus [48] = test: DOM appropriate responses per min when compound administered at 1.8 mg/kg; assay type: functional; summary of the method: as §3

COc1cc(C[C@@H](C)N)c(OC)cc1I
Ki [1]: 2.29 µM | Ki [2]: 0.0099 µM

CCCNC(C)Cc1cc(OC)c(Br)cc1OC (stereo not given)
Ki [1]: 1.32 µM | Ki [2]: 1.93 µM | Activity (Rattus norvegicus [3]): 24% | Activity (Rattus norvegicus [4]): 63% | Activity (Rattus norvegicus [5]): 79% | Activity (Rattus norvegicus [6]): 88% | Activity (Rattus norvegicus [7]): 92% | Activity (Rattus norvegicus [8]): 4 | Activity (Rattus norvegicus [9]): 6 | Activity (Rattus norvegicus [10]): 4 | Activity (Rattus norvegicus [11]): 3 | Activity (Rattus norvegicus [12]): 3 | Response (Rattus norvegicus [13]): 10.2 min | Response (Rattus norvegicus [14]): 6.3 min | Response (Rattus norvegicus [15]): 10.2 min | Response (Rattus norvegicus [16]): 5.2 min | Response (Rattus norvegicus [17]): 5.9 min | ED50 (Rattus norvegicus [18]): 4.76 mg/kg

CCCNC(C)Cc1cc(OC)ccc1OC (stereo not given)
Ki [1]: 4.1 µM | Ki [2]: 25.6 µM

COc1cc(Br)ccc1CC(C)N (stereo not given)
Ki [1]: 2.9 µM | Ki [2]: 4.87 µM | Activity (Rattus norvegicus [19]): 17% | Activity (Rattus norvegicus [20]): 65% | Activity (Rattus norvegicus [21]): 14% | Activity (Rattus norvegicus [4]): 15% | Activity (Rattus norvegicus [22]): 3 | Activity (Rattus norvegicus [23]): 3 | Activity (Rattus norvegicus [24]): 2 | Activity (Rattus norvegicus [25]): 1 | Activity (Rattus norvegicus [26]): 1 | Activity (Rattus norvegicus [27]): 4 | Activity (Rattus norvegicus [28]): 3 | Response (Rattus norvegicus [29]): 4.5 min | Response (Rattus norvegicus [30]): 3.3 min | Response (Rattus norvegicus [31]): 2.8 min | Response (Rattus norvegicus [32]): 16.3 min | Response (Rattus norvegicus [14]): 14.9 min | Activity (Rattus norvegicus [33]): 8%

COc1cc(CC(C)N)ccc1Br (stereo not given)
Ki [1]: > 25 µM | Ki [2]: > 25 µM

COc1cc(CC(C)N)c(O)cc1Br (stereo not given)
Ki [1]: 1.71 µM | Ki [2]: 0.21 µM | ED50 (Rattus norvegicus [18]): 0.18 mg/kg | Activity (Rattus norvegicus [34]): 3 | Response (Rattus norvegicus [35]): 12.1 min | Response (Rattus norvegicus [36]): 11.9 min | Activity (Rattus norvegicus [37]): 4 | Activity (Rattus norvegicus [38]): 3 | Activity (Rattus norvegicus [39]): 19% | Activity (Rattus norvegicus [40]): 55% | Activity (Rattus norvegicus [41]): 96% | Response (Rattus norvegicus [42]): 15.4 min

CC(N)Cc1ccc(Br)cc1 (stereo not given)
Ki [1]: 2.83 µM | Ki [2]: 4.65 µM

COc1cc(CC(C)N)c(OC)cc1I (stereo not given)
Ki [1]: 0.92 µM | Ki [2]: 0.035 µM | ED50 (Rattus norvegicus [18]): 0.99 mg/kg | Activity (Rattus norvegicus [43]): 43% | Activity (Rattus norvegicus [44]): 93% | Activity (Rattus norvegicus [34]): 3 | Activity (Rattus norvegicus [45]): 3 | Activity (Rattus norvegicus [46]): 3 | Response (Rattus norvegicus [36]): 12.2 min | Response (Rattus norvegicus [47]): 16.9 min | Response (Rattus norvegicus [48]): 7.8 min | Activity (Rattus norvegicus [41]): 14%

COc1cccc(CC(C)N)c1 (racemic)
Ki [1]: 2.66 µM | Ki [2]: 7.85 µM

COc1ccccc1CC(C)N (racemic)
Ki [1]: 3.5 µM

COc1ccc(OC)c(CC(C)N)c1 (racemic)
Ki [1]: 1.02 µM

COc1cc(CC(C)N)c(OC)cc1Br (racemic) [BROLAMFETAMINE]
Ki [1]: 3.34 µM | ED50 (Rattus norvegicus [18]): 0.2 mg/kg
